Measured values: article PMC10691213 (Proceedings of the National Academy of Sciences of the …, 2023)

Assays:
[1] = test system: HEK293T cells; test: MS analysis of TACC1 / MLXIPL phosphopeptides isolated from HEK293T cells; type: cell-based, human; details: serum-starved, 500 nM trametinib pre-treatment 1 h, EGF 5 min
[2] = test system: HEK293T cells; type: cell-based, human; details: 500 nM anisomycin 1 h
How it was run: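 HEK293T cells were transiently transfected (polyethyleneimine) with FLAG-MLXIPL or TACC1 plasmid. Where indicated, cells were pre-treated with 50 μM SB203580 for 1 h at 37 °C, then given 500 nM anisomycin or 0.001% DMSO vehicle for 1 h at 37 °C. Lysates were clarified and equal protein (BCA) resolved on 5% gels with […] Phos-tag plus 50 μM MnCl2, or by standard SDS-PAGE, then immunoblotted.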

CC(=O)Nc1cccc(-n2c(=O)n(C3CC3)c(=O)c3c(Nc4ccc(I)cc4F)n(C)c(=O)c(C)c32)c1 [trametinib]
EGF-stimulated TACC1 Ser231 phosphorylation [1]: blocked

C[S+]([O-])c1ccc(-c2nc(-c3ccncc3)c(-c3ccc(F)cc3)[nH]2)cc1 (stereo not drawn) [SB203580]
anisomycin-induced MLXIPL phosphorylation (mobility shift) ([2]; 50 μM SB203580 pre-treatment 1 h): partly dependent on p38α/β

COc1ccc(C[C@H]2NC[C@H](O)[C@H]2OC(C)=O)cc1 [Anisomycin, anisomycin]
phosphorylation of TACC1 (mobility shift) [2]: did not induce phosphorylation
